Columns and labels:
[1] = cited from earlier work
[2] = molecular target: A variant of human AGP (Homo sapiens, UniProt P19652); test: ITC of drug binding to the separated A variant of AGP; conditions: 30°C
[3] = molecular target: F1*S variant of human AGP (Homo sapiens, UniProt P02763); test: ITC of drug binding to the separated F1*S variant of AGP; conditions: 30°C
Procedure, shortened: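 F1*S variant resolved from re-purified commercial human AGP on copper(II) IMAC (20 mM HEPES pH 7.4 load; 0→100% 300 mM imidazole, 1 mL/min). Degassed protein (140 μM, 20 mM HEPES pH 7.4) titrated with 5→16 mM drug in dialysate, 240 s intervals, 360 rpm, 30°C. Drug-into-buffer dilution heat subtracted. Integrated peaks vs molar ratio fitted by Marquardt for n, Ka, ΔH.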

[4] = system: A and F1*S variants of human AGP; conditions: cited from earlier work
[5] = system: human AGP; test: Isothermal titration calorimetry; type: binding; conditions: ITC, 30°C, heterogeneous AGP preparation

What does the source list for `CN(C)CCC=C1c2ccccc2CCc2ccccc21` [amitriptyline]?
pKa of the N,N-dimethylpropan-1-amine side chain [1]: 9.2; thermodynamic binding signature ([2]; A variant): dominant favorable entropy gain and a smaller, albeit favorable enthalpy gain; greater affinity for the A variant compared to the F1*S variant ([2]; separated variants): 4 fold; thermodynamic binding signature ([3]; F1*S variant): comparable enthalpy and entropy gains; lower binding affinity of the F1*S variant (vs A variant) ([3]; separated variants): 4 fold; difference in affinity between A and F1*S [4]: > 20 fold

For `CN(C)CCCN1c2ccccc2Sc2ccc(Cl)cc21` [chlorpromazine], which “binding energetics, A versus F1*S variant” value ([2]; separated variants) is on record?
Its value is “comparable for both variants”.

What about the “affinity for both variants” value [4] of the same compound?
Its value is “comparable”.

For `CC(C)N(CCC(C(N)=O)(c1ccccc1)c1ccccn1)C(C)C` (stereo not drawn) [disopyramide], which “affinity for the F1*S” value [4] is on record?
The value was “very low”.

What about the “variant selectivity of binding” value [4] of the same compound?
Its value is “selectively bind to the A variant”.

For `CN(C)CC/C=C1\c2ccccc2CSc2ccccc21` [dothepin], which “lower affinity for AGP compared to amitriptyline” value [5] is on record?
Its value is ~ 2.5 fold.

With `CN1CCN2c3ccccc3Cc3ccccc3C2C1` (stereo not drawn) [miaserine] as the compound, how does the “lower affinity for AGP compared to amitriptyline” value [5] read?
The value was ~ 6 fold.
